Results reported in ChEMBL document CHEMBL3734675, “Synthesis, antimycobacterial and antibacterial activity of fluoroquinolone derivatives containing an 3-alkoxyimino-4-(cyclopropylanimo)methylpyrrolidine moiety” (2015).
In brackets after ≈: the same amount, converted by molar mass.

Columns and labels:
Assay type in all cases: functional
[1] = test system: Mycobacterium tuberculosis; experiment: Antimycobacterial activity against Mycobacterium tuberculosis H37Rv ATCC 27294 incubated for 7 days by microplate Alamar Blue assay; conditions: H37Rv ATCC 27294, 168 h
Method in brief: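 Fluorescence read-out. MIC is the lowest concentration that reduces fluorescence by at least 90% relative to the mean of replicate bacterium-only controls. Isoniazid and rifampicin were included as reference drugs.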

Enterococcus faecium [2] = experiment: Antibacterial activity against Enterococcus faecium 14-5 after 18 to 24 hrs by two-fold serial dilution method
Method in brief: (§1)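 Twofold serial dilution in agar media against Gram-positive and Gram-negative strains. Plates incubated at 35 °C for 18–24 h. MIC read as the lowest compound concentration giving complete inhibition of bacterial growth.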

Staphylococcus aureus [3] = experiment: Antibacterial activity against methicillin-sensitive Staphylococcus aureus 14-1 after 18 to 24 hrs by two-fold serial dilution method; method in brief: as §1
Klebsiella pneumoniae [4] = experiment: Antibacterial activity against Klebsiella pneumoniae 14-3 after 18 to 24 hrs by two-fold serial dilution method; method in brief: as §1
Escherichia coli [5] = experiment: Antibacterial activity against Escherichia coli 14-2 after 18 to 24 hrs by two-fold serial dilution method; method in brief: as §1
Escherichia coli [6] = experiment: Antibacterial activity against extended-spectrum beta-lactamase producing Escherichia coli 14-2 after 18 to 24 hrs by two-fold serial dilution method; method in brief: as §1
Escherichia coli [7] = experiment: Antibacterial activity against extended-spectrum beta-lactamase producing Escherichia coli 14-1 after 18 to 24 hrs by two-fold serial dilution method; method in brief: as §1
Klebsiella pneumoniae [8] = experiment: Antibacterial activity against Klebsiella pneumoniae 14-2 after 18 to 24 hrs by two-fold serial dilution method; method in brief: as §1
Pseudomonas aeruginosa [9] = experiment: Antibacterial activity against Pseudomonas aeruginosa ATCC 27853 after 18 to 24 hrs by two-fold serial dilution method; method in brief: as §1
Klebsiella pneumoniae [10] = experiment: Antibacterial activity against extended-spectrum beta-lactamase producing Klebsiella pneumoniae 14-19 after 18 to 24 hrs by two-fold serial dilution method; method in brief: as §1
Klebsiella pneumoniae [11] = experiment: Antibacterial activity against extended-spectrum beta-lactamase producing Klebsiella pneumoniae 14-17 after 18 to 24 hrs by two-fold serial dilution method; method in brief: as §1
Staphylococcus aureus [12] = experiment: Antibacterial activity against methicillin-sensitive Staphylococcus aureus 14-3 after 18 to 24 hrs by two-fold serial dilution method; method in brief: as §1
Streptococcus pneumoniae = experiment: Antibacterial activity against methicillin-resistant Streptococcus pneumoniae ATCC 19615 after 18 to 24 hrs by two-fold serial dilution method
Method in brief: (§2)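 Agar media, standard twofold serial dilution. MIC is the lowest concentration giving complete inhibition of bacterial growth after incubation at 35 °C for 18–24 h. Ciprofloxacin and levofloxacin were run as comparators.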

Pseudomonas aeruginosa [13] = experiment: Antibacterial activity against Pseudomonas aeruginosa 14-14 after 18 to 24 hrs by two-fold serial dilution method; method in brief: as §1
Pseudomonas aeruginosa [14] = experiment: Antibacterial activity against Pseudomonas aeruginosa 14-15 after 18 to 24 hrs by two-fold serial dilution method; method in brief: as §1
Klebsiella pneumoniae [15] = experiment: Antibacterial activity against Klebsiella pneumoniae 14-4 after 18 to 24 hrs by two-fold serial dilution method; method in brief: as §1
Klebsiella pneumoniae [16] = experiment: Antibacterial activity against extended-spectrum beta-lactamase producing Klebsiella pneumoniae 14-18 after 18 to 24 hrs by two-fold serial dilution method; method in brief: as §1
Enterococcus faecalis [17] = experiment: Antibacterial activity against Enterococcus faecalis 14-1 after 18 to 24 hrs by two-fold serial dilution method; method in brief: as §1
Escherichia coli [18] = experiment: Antibacterial activity against Escherichia coli 14-1 after 18 to 24 hrs by two-fold serial dilution method; method in brief: as §1
[19] = test system: Staphylococcus epidermidis; experiment: Antibacterial activity against methicillin-resistant Staphylococcus epidermidis 14-22 after 18 to 24 hrs by two-fold serial dilution method; method in brief: as §2
Pseudomonas aeruginosa [20] = experiment: Antibacterial activity against Pseudomonas aeruginosa 14-16 after 18 to 24 hrs by two-fold serial dilution method; method in brief: as §1
[21] = test system: Staphylococcus epidermidis; experiment: Antibacterial activity against methicillin-sensitive Staphylococcus epidermidis 14-2 after 18 to 24 hrs by two-fold serial dilution method; method in brief: as §1
Staphylococcus aureus [22] = experiment: Antibacterial activity against Staphylococcus aureus CMCC 26003 after 18 to 24 hrs by two-fold serial dilution method; method in brief: as §1
[23] = test system: Staphylococcus epidermidis; experiment: Antibacterial activity against methicillin-resistant Staphylococcus epidermidis 14-21 after 18 to 24 hrs by two-fold serial dilution method; method in brief: as §2
Klebsiella pneumoniae [24] = experiment: Antibacterial activity against Klebsiella pneumoniae 14-1 after 18 to 24 hrs by two-fold serial dilution method; method in brief: as §1
Staphylococcus aureus [25] = experiment: Antibacterial activity against methicillin-sensitive Staphylococcus aureus 14-4 after 18 to 24 hrs by two-fold serial dilution method; method in brief: as §1
[26] = test system: Staphylococcus epidermidis; experiment: Antibacterial activity against methicillin-resistant Staphylococcus epidermidis 14-37 after 18 to 24 hrs by two-fold serial dilution method; method in brief: as §2
Staphylococcus aureus [27] = experiment: Antibacterial activity against methicillin-resistant Staphylococcus aureus 14-4 after 18 to 24 hrs by two-fold serial dilution method; method in brief: as §2
[28] = test system: Staphylococcus epidermidis; experiment: Antibacterial activity against methicillin-resistant Staphylococcus epidermidis 14-39 after 18 to 24 hrs by two-fold serial dilution method; method in brief: as §2
Escherichia coli [29] = experiment: Antibacterial activity against Escherichia coli ATCC 25922 after 18 to 24 hrs by two-fold serial dilution method; method in brief: as §1
Pseudomonas aeruginosa [30] = experiment: Antibacterial activity against Pseudomonas aeruginosa 14-9 after 18 to 24 hrs by two-fold serial dilution method; method in brief: as §1
Enterococcus faecalis [31] = experiment: Antibacterial activity against Enterococcus faecalis 14-2 after 18 to 24 hrs by two-fold serial dilution method; method in brief: as §1
Staphylococcus aureus [32] = experiment: Antibacterial activity against methicillin-resistant Staphylococcus aureus 14-5 after 18 to 24 hrs by two-fold serial dilution method; method in brief: as §2
Enterococcus faecium [33] = experiment: Antibacterial activity against Enterococcus faecium 14-2 after 18 to 24 hrs by two-fold serial dilution method; method in brief: as §1
Enterococcus faecium [34] = experiment: Antibacterial activity against Enterococcus faecium 14-6 after 18 to 24 hrs by two-fold serial dilution method; method in brief: as §1

Row | Compound | MIC (Enterococcus faecium [2]) [µg/mL] | MIC (Staphylococcus aureus [3]) [µg/mL] | MIC (Klebsiella pneumoniae [4]) [µg/mL] | MIC (Escherichia coli [5]) [µg/mL] | MIC (Escherichia coli [6]) [µg/mL] | MIC (Escherichia coli [7]) [µg/mL] | MIC (Klebsiella pneumoniae [8]) [µg/mL] | MIC (Pseudomonas aeruginosa [9]) [µg/mL] | MIC (Klebsiella pneumoniae [10]) [µg/mL] | MIC (Klebsiella pneumoniae [11]) [µg/mL] | MIC (Staphylococcus aureus [12]) [µg/mL] | MIC (Streptococcus pneumoniae) [µg/mL] | MIC (Pseudomonas aeruginosa [13]) [µg/mL] | MIC (Pseudomonas aeruginosa [14]) [µg/mL] | MIC (Klebsiella pneumoniae [15]) [µg/mL] | MIC (Klebsiella pneumoniae [16]) [µg/mL] | MIC (Enterococcus faecalis [17]) [µg/mL] | MIC (Escherichia coli [18]) [µg/mL] | MIC [19] [µg/mL] | MIC (Pseudomonas aeruginosa [20]) [µg/mL] | further results
1 | NNC(=O)c1ccncc1 [ISONIAZID] |  |  |  |  |  |  |  |  |  |  |  |  |  |  |  |  |  |  |  |  | MIC90 [1]: 0.05 µg/mL (≈ 0.365 µM)
2 | CO[C@H]1/C=C/O[C@@]2(C)Oc3c(C)c(O)c4c(O)c(c(/C=N/N5CCN(C)CC5)c(O)c4c3C2=O)NC(=O)/C(C)=C\C=C\[C@H](C)[C@H](O)[C@@H](C)[C@@H](O)[C@@H](C)[C@H](OC(C)=O)[C@@H]1C [RIFAMPIN] |  |  |  |  |  |  |  |  |  |  |  |  |  |  |  |  |  |  |  |  | MIC90 [1]: 0.05 µg/mL (≈ 0.0608 µM)
3 | O=C(O)c1cn(C2CC2)c2nc(N3C/C(=N/OCc4ccccc4)C(CNC4CC4)C3)c(F)cc2c1=O (centres undefined) | 32 (≈ 63.3 µM) | 8 (≈ 15.8 µM) | 128 (≈ 253 µM) | > 128 | > 128 | 32 (≈ 63.3 µM) | 64 (≈ 127 µM) | 64 (≈ 127 µM) | 128 (≈ 253 µM) | 128 (≈ 253 µM) | 4 (≈ 7.91 µM) | 8 (≈ 15.8 µM) | 64 (≈ 127 µM) | 128 (≈ 253 µM) | > 128 | 128 (≈ 253 µM) | 64 (≈ 127 µM) | > 128 | 16 (≈ 31.6 µM) | 64 (≈ 127 µM) | MIC [21]: 64 µg/mL (≈ 127 µM); MIC (Staphylococcus aureus [22]): < 0.008 µg/mL; MIC [23]: 16 µg/mL (≈ 31.6 µM); MIC (Klebsiella pneumoniae [24]): 64 µg/mL (≈ 127 µM); MIC (Staphylococcus aureus [25]): 8 µg/mL (≈ 15.8 µM); MIC [26]: 16 µg/mL (≈ 31.6 µM); MIC (Staphylococcus aureus [27]): > 128 µg/mL; MIC [28]: 32 µg/mL (≈ 63.3 µM); MIC (Escherichia coli [29]): 4 µg/mL (≈ 7.91 µM); MIC (Pseudomonas aeruginosa [30]): 64 µg/mL (≈ 127 µM); MIC (Enterococcus faecalis [31]): 1 µg/mL (≈ 1.98 µM); MIC (Staphylococcus aureus [32]): 16 µg/mL (≈ 31.6 µM); MIC (Enterococcus faecium [33]): 16 µg/mL (≈ 31.6 µM); MIC (Enterococcus faecium [34]): 8 µg/mL (≈ 15.8 µM)
4 | CCO/N=C1/CN(c2c(F)cc3c(=O)c(C(=O)O)cn([C@@H]4C[C@@H]4F)c3c2OC)CC1CNC1CC1 (some centres undefined) | 4 (≈ 8.15 µM) | 8 (≈ 16.3 µM) | > 32 | > 32 | > 32 | 4 (≈ 8.15 µM) | > 32 | 16 (≈ 32.6 µM) | > 32 | 32 (≈ 65.2 µM) | 0.03 (≈ 0.0612 µM) | 0.25 (≈ 0.51 µM) | 32 (≈ 65.2 µM) | 32 (≈ 65.2 µM) | > 32 | 32 (≈ 65.2 µM) | 32 (≈ 65.2 µM) | > 32 | 8 (≈ 16.3 µM) | 32 (≈ 65.2 µM) | MIC [21]: 16 µg/mL (≈ 32.6 µM); MIC (Staphylococcus aureus [22]): 0.06 µg/mL (≈ 0.122 µM); MIC [23]: 8 µg/mL (≈ 16.3 µM); MIC (Klebsiella pneumoniae [24]): > 32 µg/mL; MIC (Staphylococcus aureus [25]): 0.06 µg/mL (≈ 0.122 µM); MIC [26]: 8 µg/mL (≈ 16.3 µM); MIC (Staphylococcus aureus [27]): 8 µg/mL (≈ 16.3 µM); MIC [28]: 4 µg/mL (≈ 8.15 µM); MIC (Escherichia coli [29]): 2 µg/mL (≈ 4.08 µM); MIC (Pseudomonas aeruginosa [30]): 32 µg/mL (≈ 65.2 µM); MIC (Enterococcus faecalis [31]): 2 µg/mL (≈ 4.08 µM); MIC (Staphylococcus aureus [32]): 16 µg/mL (≈ 32.6 µM); MIC (Enterococcus faecium [33]): 8 µg/mL (≈ 16.3 µM); MIC (Enterococcus faecium [34]): 16 µg/mL (≈ 32.6 µM)
5 | CC1(CNC2CC2)CN(c2nc3c(cc2F)c(=O)c(C(=O)O)cn3C2CC2)C/C1=N/OCc1ccccc1 (centres undefined) | 2 (≈ 3.85 µM) | 2 (≈ 3.85 µM) | > 128 | > 128 | > 128 | 32 (≈ 61.6 µM) | 64 (≈ 123 µM) | 64 (≈ 123 µM) | 128 (≈ 246 µM) | 128 (≈ 246 µM) | 0.5 (≈ 0.962 µM) | 0.5 (≈ 0.962 µM) | 128 (≈ 246 µM) | 128 (≈ 246 µM) | > 128 | 128 (≈ 246 µM) | 64 (≈ 123 µM) | > 128 | 4 (≈ 7.7 µM) | 128 (≈ 246 µM) | MIC [21]: 16 µg/mL (≈ 30.8 µM); MIC (Staphylococcus aureus [22]): < 0.008 µg/mL; MIC [23]: 8 µg/mL (≈ 15.4 µM); MIC (Klebsiella pneumoniae [24]): 64 µg/mL (≈ 123 µM); MIC (Staphylococcus aureus [25]): 0.5 µg/mL (≈ 0.962 µM); MIC [26]: 2 µg/mL (≈ 3.85 µM); MIC (Staphylococcus aureus [27]): 2 µg/mL (≈ 3.85 µM); MIC [28]: 2 µg/mL (≈ 3.85 µM); MIC (Escherichia coli [29]): 1 µg/mL (≈ 1.92 µM); MIC (Pseudomonas aeruginosa [30]): 64 µg/mL (≈ 123 µM); MIC (Enterococcus faecalis [31]): 0.25 µg/mL (≈ 0.481 µM); MIC (Staphylococcus aureus [32]): 2 µg/mL (≈ 3.85 µM); MIC (Enterococcus faecium [33]): 4 µg/mL (≈ 7.7 µM); MIC (Enterococcus faecium [34]): 4 µg/mL (≈ 7.7 µM)
